Converted amounts (≈) assume the structure as drawn.
Experiments:
MCF7 [1] = experiment: Effect on hydrogen peroxide level in human MCF7 cells assessed per mg protein at 2 ug/ml by Wolf's method after 24 hrs (reference value: 12.50 +/- 1.54 nmol/mg of protein); assay type: functional
MCF7 [2] = experiment: Effect on hydrogen peroxide level in human MCF7 cells assessed per mg protein at 5 ug/ml by Wolf's method after 24 hrs (reference value: 12.50 +/- 1.54 nmol/mg of protein); assay type: functional
MCF7 [3] = experiment: Effect on hydrogen peroxide level in human MCF7 cells assessed per mg protein at 10 ug/ml by Wolf's method after 24 hrs (reference value: 12.50 +/- 1.54 nmol/mg of protein); assay type: functional
MCF7 [4] = experiment: Effect on hydrogen peroxide level in human MCF7 cells assessed per mg protein at 20 ug/ml by Wolf's method after 24 hrs (reference value: 12.50 +/- 1.54 nmol/mg of protein); assay type: functional
MCF7 [5] = experiment: Decrease in CAT level in human MCF7 cells; assay type: functional, cell-based
MCF7 [6] = experiment: Decrease in glutathione peroxidase level in human MCF7 cells; assay type: functional, cell-based
MCF7 [7] = experiment: Decrease in glutathione level in human MCF7 cells; assay type: functional, cell-based
MCF7 [8] = experiment: Increase in hydrogen peroxide level in human MCF7 cells; assay type: functional, cell-based
MCF7 [9] = experiment: Increase in SOD level in human MCF7 cells; assay type: functional, cell-based
MCF7 [10] = experiment: Effect on DNA level in human MCF7 cells assessed per 10 '6 cells at 2 ug/ml after 24 hrs (reference value: 6.80 +/- 0.70 ug/10^6 cells); assay type: functional
Outline: (§1)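 After 24 h exposure of MCF-7 cells to compound at 2, 5, 10 or 20 µg/ml at 37 °C, nucleic acids were precipitated from cell homogenates. DNA was extracted and assayed by the Zhou et al. method, and RNA by a kit-derived procedure. Results given per 10⁶ cells as means ± S.E. of four experiments versus untreated control.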

MCF7 [11] = experiment: Effect on DNA level in human MCF7 cells assessed per 10 '6 cells at 5 ug/ml after 24 hrs (reference value: 6.80 +/- 0.70 ug/10^6 cells); assay type: functional; outline: as §1
MCF7 [12] = experiment: Effect on DNA level in human MCF7 cells assessed per 10 '6 cells at 10 ug/ml after 24 hrs (reference value: 6.80 +/- 0.70 ug/10^6 cells); assay type: functional; outline: as §1
MCF7 [13] = experiment: Effect on DNA level in human MCF7 cells assessed per 10 '6 cells at 20 ug/ml after 24 hrs (reference value: 6.80 +/- 0.70 ug/10^6 cells); assay type: functional; outline: as §1
MCF7 [14] = experiment: Effect on RNA level in human MCF7 cells assessed per 10 '6 cells at 2 ug/ml after 24 hrs (reference value: 11.50 +/- 0.70 ug/10^6 cells); assay type: functional; outline: as §1
MCF7 [15] = experiment: Effect on RNA level in human MCF7 cells assessed per 10 '6 cells at 5 ug/ml after 24 hrs (reference value: 11.50 +/- 0.70 ug/10^6 cells); assay type: functional; outline: as §1
MCF7 [16] = experiment: Effect on RNA level in human MCF7 cells assessed per 10 '6 cells at 10 ug/ml after 24 hrs (reference value: 11.50 +/- 0.70 ug/10^6 cells); assay type: functional; outline: as §1
MCF7 [17] = experiment: Effect on RNA level in human MCF7 cells assessed per 10 '6 cells at 20 ug/ml after 24 hrs (reference value: 11.50 +/- 0.70 ug/10^6 cells); assay type: functional; outline: as §1
MCF7 [18] = experiment: Decrease in DNA level in human MCF7 cells assessed per 10 '6 cells after 24 hrs relative to control; assay type: functional, cell-based; outline: as §1
MCF7 [19] = experiment: Decrease in RNA level in human MCF7 cells assessed per 10 '6 cells after 24 hrs relative to control; assay type: functional, cell-based; outline: as §1
MCF7 [20] = experiment: Antiproliferative activity against human MCF7 cells after 24 hrs by MTT assay; assay type: functional, cell-based; conditions: for IC50: MCF7, 24 h
Outline: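 MCF-7 cells (DMEM, 10% heat-inactivated FCS, penicillin/streptomycin, 37 °C, 5% CO2) plated at 0.65 × 10⁵ cells/well and given 24 h to attach. Exposed to compound or cisplatin at 2, 5, 10 or 20 µg/ml for 24 h at 37 °C. MTT added for 4 h, formazan dissolved in DMSO, absorbance read at 570 nm. Viability taken relative to untreated cells and IC50 derived.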

MCF7 [21] = experiment: Effect on SOD level in human MCF7 cells assessed per mg protein at 2 ug/ml after 24 hrs (reference value: 27.61+/- 3.72 U/mg of protein); assay type: functional
MCF7 [22] = experiment: Effect on SOD level in human MCF7 cells assessed per mg protein at 5 ug/ml after 24 hrs (reference value: 27.61+/- 3.72 U/mg of protein); assay type: functional
MCF7 [23] = experiment: Effect on SOD level in human MCF7 cells assessed per mg protein at 10 ug/ml after 24 hrs (reference value: 27.61+/- 3.72 U/mg of protein); assay type: functional
MCF7 [24] = experiment: Effect on SOD level in human MCF7 cells assessed per mg protein at 20 ug/ml after 24 hrs (reference value: 27.61+/- 3.72 U/mg of protein); assay type: functional
MCF7 [25] = experiment: Effect on CAT level in human MCF7 cells assessed per mg protein at 2 ug/ml after 24 hrs (reference value: 7.90+/- 0.67 U/mg of protein); assay type: functional
MCF7 [26] = experiment: Effect on CAT level in human MCF7 cells assessed per mg protein at 5 ug/ml after 24 hrs (reference value: 7.90+/- 0.67 U/mg of protein); assay type: functional
MCF7 [27] = experiment: Effect on CAT level in human MCF7 cells assessed per mg protein at 10 ug/ml after 24 hrs (reference value: 7.90+/- 0.67 U/mg of protein); assay type: functional
MCF7 [28] = experiment: Effect on CAT level in human MCF7 cells assessed per mg protein at 20 ug/ml after 24 hrs (reference value: 7.90+/- 0.67 U/mg of protein); assay type: functional
MCF7 [29] = experiment: Effect on glutathione peroxidase level in human MCF7 cells assessed per mg protein at 2 ug/ml after 24 hrs (reference value: 11.20 +/- 1.36 U/mg of protein); assay type: functional
MCF7 [30] = experiment: Effect on glutathione peroxidase level in human MCF7 cells assessed per mg protein at 5 ug/ml after 24 hrs (reference value: 11.20 +/- 1.36 U/mg of protein); assay type: functional
MCF7 [31] = experiment: Effect on glutathione peroxidase level in human MCF7 cells assessed per mg protein at 10 ug/ml after 24 hrs (reference value: 11.20 +/- 1.36 U/mg of protein); assay type: functional
MCF7 [32] = experiment: Effect on glutathione peroxidase level in human MCF7 cells assessed per mg protein at 20 ug/ml after 24 hrs (reference value: 11.20 +/- 1.36 U/mg of protein); assay type: functional
MCF7 [33] = experiment: Effect on glutathione level in human MCF7 cells assessed per mg protein at 2 ug/ml by Ellman method after 24 hrs (reference value: 39.82 +/- 4.20 nmol/mg of protein); assay type: functional
MCF7 [34] = experiment: Effect on glutathione level in human MCF7 cells assessed per mg protein at 5 ug/ml by Ellman method after 24 hrs (reference value: 39.82 +/- 4.20 nmol/mg of protein); assay type: functional
MCF7 [35] = experiment: Effect on glutathione level in human MCF7 cells assessed per mg protein at 10 ug/ml by Ellman method after 24 hrs (reference value: 39.82 +/- 4.20 nmol/mg of protein); assay type: functional
MCF7 [36] = experiment: Effect on glutathione level in human MCF7 cells assessed per mg protein at 20 ug/ml by Ellman method after 24 hrs (reference value: 39.82 +/- 4.20 nmol/mg of protein); assay type: functional

SMILES | Activity (MCF7 [1]) [nmol] | Activity (MCF7 [2]) [nmol] | Activity (MCF7 [3]) [nmol] | Activity (MCF7 [4]) [nmol] | Activity (MCF7 [5]) | Activity (MCF7 [6]) | Activity (MCF7 [7]) | Activity (MCF7 [8]) | Activity (MCF7 [9]) | Activity (MCF7 [10]) [µg/10^6 cells] | Activity (MCF7 [11]) [µg/10^6 cells] | Activity (MCF7 [12]) [µg/10^6 cells] | Activity (MCF7 [13]) [µg/10^6 cells] | Activity (MCF7 [14]) [µg/10^6 cells] | Activity (MCF7 [15]) [µg/10^6 cells] | Activity (MCF7 [16]) [µg/10^6 cells] | Activity (MCF7 [17]) [µg/10^6 cells] | Activity (MCF7 [18]) | Activity (MCF7 [19]) | Activity (MCF7 [20]) | further results
CCSc1ncnc2c1cnn2-c1nc(C)nc2sc3c(c12)-c1ccccc1CC3 | 35 | 55 | 60.5 | 80 | Dose-dependent effect | Dose-dependent effect | Dose-dependent effect | Dose-dependent effect | Dose-dependent effect | 3.8 | 3.1 | 2.76 | 1.82 | 5.5 | 4.32 | 4 | 3.61 | Dose-dependent effect | Dose-dependent effect | Dose-dependent effect | IC50 (MCF7 [20]): 3 µg/mL (≈ 6.97 µM); Activity (MCF7 [21]): 125 U/mg protein; Activity (MCF7 [22]): 150 U/mg protein; Activity (MCF7 [23]): 360 U/mg protein; Activity (MCF7 [24]): 385 U/mg protein; Activity (MCF7 [25]): 3.6 U/mg protein; Activity (MCF7 [26]): 2.9 U/mg protein; Activity (MCF7 [27]): 1.76 U/mg protein; Activity (MCF7 [28]): 1.55 U/mg protein; Activity (MCF7 [29]): 5.6 U/mg protein; Activity (MCF7 [30]): 4.25 U/mg protein; Activity (MCF7 [31]): 3 U/mg protein; Activity (MCF7 [32]): 2.2 U/mg protein; Activity (MCF7 [33]): 20.11 nmol; Activity (MCF7 [34]): 19.16 nmol; Activity (MCF7 [35]): 17 nmol; Activity (MCF7 [36]): 14.8 nmol
Cc1nc(-n2ncc3c(=S)[nH]cnc32)c2c3c(sc2n1)CCc1ccccc1-3 | 24.2 | 21.6 | 30.5 | 46.37 | Dose-dependent effect | Dose-dependent effect | Dose-dependent effect | Dose-dependent effect | Dose-dependent effect | 5.3 | 5 | 4.76 | 4 | 9.11 | 7.9 | 7 | 6.8 | Dose-dependent effect | Dose-dependent effect | Dose-dependent effect | IC50 (MCF7 [20]): 8 µg/mL (≈ 19.9 µM); Activity (MCF7 [21]): 77.9 U/mg protein; Activity (MCF7 [22]): 85.4 U/mg protein; Activity (MCF7 [23]): 121 U/mg protein; Activity (MCF7 [24]): 181 U/mg protein; Activity (MCF7 [25]): 6.33 U/mg protein; Activity (MCF7 [26]): 5.36 U/mg protein; Activity (MCF7 [27]): 4.9 U/mg protein; Activity (MCF7 [28]): 4 U/mg protein; Activity (MCF7 [29]): 8.3 U/mg protein; Activity (MCF7 [30]): 7.9 U/mg protein; Activity (MCF7 [31]): 7.7 U/mg protein; Activity (MCF7 [32]): 6.82 U/mg protein; Activity (MCF7 [33]): 39.9 nmol; Activity (MCF7 [34]): 33.12 nmol; Activity (MCF7 [35]): 29.11 nmol; Activity (MCF7 [36]): 27 nmol
Cc1nc(-n2ncc3c(Cl)ncnc32)c2c3c(sc2n1)CCc1ccccc1-3 | 28.23 | 25.45 | 37.85 | 52.33 | Dose-dependent effect | Dose-dependent effect | Dose-dependent effect | Dose-dependent effect | Dose-dependent effect | 4.85 | 4.46 | 4 | 3.85 | 8.75 | 7.5 | 6.7 | 6.5 | Dose-dependent effect | Dose-dependent effect | Dose-dependent effect | IC50 (MCF7 [20]): 7 µg/mL (≈ 17.3 µM); Activity (MCF7 [21]): 80.2 U/mg protein; Activity (MCF7 [22]): 90.6 U/mg protein; Activity (MCF7 [23]): 160 U/mg protein; Activity (MCF7 [24]): 201 U/mg protein; Activity (MCF7 [25]): 5.8 U/mg protein; Activity (MCF7 [26]): 4.9 U/mg protein; Activity (MCF7 [27]): 4.2 U/mg protein; Activity (MCF7 [28]): 3.65 U/mg protein; Activity (MCF7 [29]): 8 U/mg protein; Activity (MCF7 [30]): 7.6 U/mg protein; Activity (MCF7 [31]): 7 U/mg protein; Activity (MCF7 [32]): 6.7 U/mg protein; Activity (MCF7 [33]): 35.8 nmol; Activity (MCF7 [34]): 29.5 nmol; Activity (MCF7 [35]): 27.2 nmol; Activity (MCF7 [36]): 25 nmol
CCOCCSc1ncnc2c1cnn2-c1nc(C)nc2sc3c(c12)-c1ccccc1CC3 | 30.3 | 30.5 | 40 | 55 | Dose-dependent effect | Dose-dependent effect | Dose-dependent effect | Dose-dependent effect | Dose-dependent effect | 4.6 | 4.2 | 3.75 | 3 | 7.9 | 7 | 6.5 | 6.2 | Dose-dependent effect | Dose-dependent effect | Dose-dependent effect | IC50 (MCF7 [20]): 6.4 µg/mL (≈ 13.5 µM); Activity (MCF7 [21]): 85.7 U/mg protein; Activity (MCF7 [22]): 115 U/mg protein; Activity (MCF7 [23]): 190 U/mg protein; Activity (MCF7 [24]): 251 U/mg protein; Activity (MCF7 [25]): 5.2 U/mg protein; Activity (MCF7 [26]): 4.5 U/mg protein; Activity (MCF7 [27]): 4 U/mg protein; Activity (MCF7 [28]): 3.2 U/mg protein; Activity (MCF7 [29]): 7.35 U/mg protein; Activity (MCF7 [30]): 7 U/mg protein; Activity (MCF7 [31]): 6 U/mg protein; Activity (MCF7 [32]): 5.25 U/mg protein; Activity (MCF7 [33]): 30 nmol; Activity (MCF7 [34]): 25 nmol; Activity (MCF7 [35]): 20.25 nmol; Activity (MCF7 [36]): 18.6 nmol

From ChEMBL document CHEMBL1759915, “Synthesis and anticancer effects of some novel pyrazolo[3,4-d]pyrimidine derivatives by generating reactive oxygen species in human breast adenocarcinoma cells” (Eur J Med Chem, 2011)
